# An excerpt weighted towards active compounds, which were near 9.6% of everything screened.
# TNAP inh noacc – human TNAP enzyme inhibitors, primary screen, biochemical, luminescent, no phosphate acceptor, uHTS; purified TNAP, CDP-star luminescence, 30 min; 0.26% of 200,000 active; AID 1012, 2008; Alkaline phosphatase, tissue-nonspecific isozyme (Homo sapiens), P05186; inhibition, % at 20 µM;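 active = tissue-nonspecific alkaline phosphatase inhibition above about 50% at 20 µM in the single-dose screen, limit read from the data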;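 also: 0% = DMSO negative control and 100% = EDTA positive control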
# Target sequence (P05186 whole entry, looked up): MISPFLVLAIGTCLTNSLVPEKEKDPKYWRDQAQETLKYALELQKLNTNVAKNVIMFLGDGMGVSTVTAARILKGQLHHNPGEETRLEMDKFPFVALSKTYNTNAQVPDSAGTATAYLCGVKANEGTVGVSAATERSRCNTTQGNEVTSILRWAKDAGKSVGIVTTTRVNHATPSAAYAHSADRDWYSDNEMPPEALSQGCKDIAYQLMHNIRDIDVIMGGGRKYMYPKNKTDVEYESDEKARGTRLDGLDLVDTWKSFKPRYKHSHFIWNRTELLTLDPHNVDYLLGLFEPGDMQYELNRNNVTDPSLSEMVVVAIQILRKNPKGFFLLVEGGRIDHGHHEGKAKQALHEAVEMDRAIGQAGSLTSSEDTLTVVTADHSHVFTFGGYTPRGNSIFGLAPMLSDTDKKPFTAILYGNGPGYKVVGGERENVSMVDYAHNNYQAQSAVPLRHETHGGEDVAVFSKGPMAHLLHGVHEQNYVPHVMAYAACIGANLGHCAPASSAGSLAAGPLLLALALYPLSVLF
# TNAP inh hi DEA – human TNAP enzyme inhibitors, primary screen, biochemical, luminescent, high phosphate acceptor level, uHTS | purified TNAP, CDP-star luminescence, 1 M DEA | Alkaline phosphatase, tissue-nonspecific isozyme (Homo sapiens), P05186 | AID 1135, 2008 | 0.03% of 200,000 active | inhibition, % at 20 µM;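 active = over 50% inhibition of tissue-nonspecific alkaline phosphatase at 20 µM in the single-dose screen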;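 also: plate controls were DMSO wells for no effect and EDTA-quenched wells as full inhibition for full effect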
# PTEN del growth – growth suppression of PTEN-null HCT116, primary screen, cell-based, CellTiter-Glo | 1.2% of 140,000 active | viability, % at 10 µM | HCT116 PTEN-null viability, 60 h; hits give low values | AID 827, 2007;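 active = viability at or below a set limit, 4 SD under the median of all tested compounds, cut at about 3.7% in these data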;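 also: PTEN knockout HCT116 line with beta catenin targeted HCT116 as companion control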
# bCat KO growth – primary screen for growth suppressors in beta-catenin knockout HCT116 cells (colon tumor, human); AID 818, 2007; 1.5% of 140,000 active; HCT116 beta-catenin knockout viability, CellTiter-Glo, 60 h; hits give low values; viability, % at 10 µM;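 active = viability at or under a set limit, the compound median less 4 SD, cut at about 6% in these data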;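 also: 0% = Hyamine 1622 control at 20 µM and 100% = untreated cell control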
# L major viab – Leishmania major promastigote growth inhibition, primary screen. Leishmania major promastigotes, resazurin fluorescence viability. 9% of 200,000 active. inhibition, % at 10 µM; in the data active = inhibition above about 50%;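 also: promastigotes grown with compound for 44 hours at 28 °C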
# TNAP act hi DEA – TNAP activators at high phosphate acceptor level, primary screen, biochemical, luminescence, uHTS | purified TNAP, CDP-star luminescence, 1 M DEA, 30 min; hits give high values; 0 = EDTA background, 1 = DMSO-only activity | 200,000 tested, under 10 active | AID 1136, 2008 | activation factor at 20 µM | Alkaline phosphatase, tissue-nonspecific isozyme (Homo sapiens), P05186;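 active = activation factor at least 2 at 20 µM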
#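 Measured by: Luminescent substrate turnover signal | Test system: Human TNAP | Input: TNAP 1/800 final | Dosing: 20 µM single point | Schedule: 30 min, room temperature | Controls: EDTA wells as negative control, DMSO wells as positive control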
# Starred values were filed as active, the others as inactive; nt = no result given.
SMILES,TNAP inh noacc,TNAP inh hi DEA,PTEN del growth,bCat KO growth,L major viab,TNAP act hi DEA
O=C(NC1CCCC1)c1ccc(CN2CCOCC2)cc1,-9.8,-7.2,99.5,93.7,-4.7,1.1
Cc1cc(C)cc(NC(=S)NC2CC3CCCC(C2)N3C2CC2)c1 (centres undefined),-16.4,-5.6,nt,nt,55.0*,1.1
Cc1cc(NC(=O)CN2C(=O)NC3(CCCCC3C)C2=O)no1 (centres undefined),-9.6,-5.1,104.9,99.7,58.1*,1.1
Cc1cc([N+](=O)[O-])ccc1-c1ccc(C2Nc3ccccc3C(=O)N2O)o1 (centres undefined),16.4,6.1,9.3,6.3,99.5*,0.9
Cn1c(=O)c2c(nc(CN3CCc4ccccc4C3)n2Cc2cccc(Cl)c2)n(C)c1=O,-11.0,-5.5,54.1,53.5,56.2*,1.1
CC(=O)c1cccc(CN2CCN(Cc3ccc(F)cc3)C(CCO)C2)c1 (centres undefined),-6.1,-4.4,nt,nt,87.2*,1
CN1CCN(C2=Cc3cc(Cl)ccc3Sc3cc(F)ccc32)CC1,-4.5,2.4,6.9,1.3*,100.3*,1
Cc1ccc(-n2c(C)cc(-c3csc(N)n3)c2C)cc1,-16.7,8.9,35.5,53.2,66.7*,0.9
OCCC1CN(Cc2nc3ccccc3s2)CCN1C1CCCC1 (centres undefined),1.1,0.2,nt,nt,66.8*,1
O=C(NCC1CCCO1)c1ccc2c(=O)n(-c3ccccc3)c(=S)[nH]c2c1 (centres undefined),10.9,-5.9,nt,nt,-1.2,1.1
CCN1CCN(C(=O)c2ccccc2NS(=O)(=O)c2ccc(Cl)cc2)CC1,-10.8,-4.6,nt,nt,-12.2,1
Nc1ncnc(Nc2ccc(F)cc2)n1,-2.5,-0.8,104.3,97.4,57.2*,1
COc1ccc(CNc2nc3ccccc3n2CCN2CCCCC2)c(OC)c1,-8.8,-1.4,61.9,50.9,92.2*,1
COc1ccc(CCN(C)C(=O)C2CCN(Cc3ccccc3)CC2)cc1OC,-6.2,-4.3,nt,nt,-4.6,1
CC1=C(C(=O)NCc2ccccc2)C(c2cccs2)NC(=S)N1 (centres undefined),-11.9,-9.5,nt,nt,-0.2,1.1
COc1cc(/C=C2/CCC/C(=C\c3cc(O)c(OC)c(Cl)c3)C2=O)cc(Cl)c1O,51.8*,53.4*,1.9*,2.0*,91.3*,0.5
COc1cccc(NC(=O)N(Cc2ccco2)C(C)c2cccs2)c1 (centres undefined),-17.3,-1.8,81.2,85.8,60.6*,1
Fc1ccc(C2CC(c3cccs3)=NN2C(=S)Nc2ccccc2)cc1 (centres undefined),-18.4,-1.4,78.2,86.5,52.6*,1
Cc1ccccc1N1C(=O)CC1(C#N)c1ccc(OCc2ccccc2)cc1 (centres undefined),-8.8,-4.8,67.3,59.0,28.5,1
Cc1ccc(CN2CCc3c(OCC(=O)Nc4cccc(C)c4C)cccc3C2=O)cc1,9.6,-1.8,42.4,75.1,97.0*,1
CC(C)CCNC(=O)COc1ccc(N(C)S(=O)(=O)c2ccc(F)cc2)cc1,-20.7,-6.8,nt,nt,14.7,1.1
O=C(O)CSc1cccc[n+]1[O-],-10.9,-0.8,101.9,98.3,-2.4,1
CCN(CC)S(=O)(=O)c1ccc(OCCNS(C)(=O)=O)cc1,0.8,-2.6,nt,nt,1.4,1
Cc1onc(-c2c(F)cccc2Cl)c1C(=O)OCC(=O)NC1CC1,-10.9,-8.3,nt,nt,-10.3,1.1
O=C(Nc1cnn(Cc2ccc(F)cc2)c1)c1cc(-c2ccco2)on1,-7.4,-3.6,nt,nt,69.2*,1
SMILES,TNAP inh noacc,TNAP inh hi DEA,PTEN del growth,bCat KO growth,L major viab,TNAP act hi DEA
COc1cccc(C2C3=C(N=c4s/c(=C\c5ccccc5O)c(=O)n42)c2ccccc2CC3)c1OC (centres undefined),0.1,6.4,nt,nt,13.1,0.9
Cc1ccc2nc(/C(C#N)=C\c3cc(O)ccc3[N+](=O)[O-])[nH]c2c1,-4.2,0.7,nt,nt,-2.7,1
c1cncc(-c2nc(N3CCCCCC3)c3ccccc3n2)c1,-5.2,-1.9,72.4,73.8,31.1,1
COCCn1c(COc2ccc(OC)cc2)nc2ccccc21,-10.1,-9.3,101.5,94.6,13.4,1.1
CNC(=O)C(=O)Nc1nc(C23CC4CC(CC(C4)C2)C3)cs1,-18.3,-6.9,nt,nt,24.5,1.1
CN1CCN(C(=S)Nc2cccc(C(F)(F)F)c2)CC1,-8.3,-3.7,97.3,96.1,82.7*,1
Nc1ccccc1S(=O)(=O)NC1=NCCCCC1,-12.2,-3.5,94.7,90.2,5.7,1
Cc1ccc2cc3cc(C(=O)NCCCN4CCc5ccccc5C4)oc3nc2c1,1.8,-3.7,61.0,46.6,97.3*,1
COC(=O)Nc1ccc2c(c1)N(C(=O)CCN1CCN3CCCC3C1)c1ccccc1S2 (centres undefined),-21.1,-4.8,84.0,83.0,70.7*,1
O=C(CSCc1ccccc1Br)N/N=C/c1ccccc1C(=O)O,-4.5,-3.5,nt,nt,-6.3,1
O=C(NCCC1=CCCCC1)c1ccc(F)cc1,-12.4,-0.1,94.0,93.4,3.5,1
COc1ccc(CN2CCC(C(=O)N3CCCC(C)C3)CC2)cc1OC (centres undefined),-11.2,-7.5,nt,nt,-6.7,1.1
CC(COc1ccccc1)N1CCC(CO)(Cc2ccccc2)CC1 (centres undefined),-1.7,-5.5,nt,nt,60.3*,1.1
O=[N+]([O-])c1ccc(/C=N/Nc2nc(N3CCCC3)nc(N3CCCC3)n2)o1,5.2,6.2,44.0,64.6,99.3*,0.9
CN1C(=O)C(/C(N)=N/NC(=O)c2ccccc2)C2CC1(C)Oc1ccccc12 (centres undefined),-156.3,6.8,102.4,103.3,-9.5,0.9
Cc1ccc(-n2nc3c(c2NC(=O)/C=C\c2ccc4c(c2)OCO4)CSC3)c(C)c1,0.3,-3.6,80.4,78.2,99.2*,1
COc1ccccc1CNC(=S)NC1CCCC1,-6.6,-3.8,92.1,96.3,37.3,1
C=CCc1ccc(OCCCN2CCCC(C)C2)c(OC)c1 (centres undefined),2.0,-1.7,72.5,72.1,99.6*,1
O=C(CCC(=O)OCC(F)(F)C(F)F)Nc1ccccc1F,-7.0,1.7,nt,nt,-4.9,1
CC(C)CNC(=S)N(Cc1ccco1)Cc1cc2cc3c(cc2[nH]c1=O)OCCO3,-12.6,2.8,26.8,34.8,88.1*,1
Cc1ccc(C)c(S(=O)(=O)Nc2ccccc2C(=O)Nc2cc(C)on2)c1,-1.7,1.5,65.6,70.9,35.1,1
